# Compound activity: PubChem, Broad Institute
# The full list was thinned out, with hits kept by preference.
# T cruzi intra: intracellular Trypanosoma cruzi inhibition. 22,000 tested, 4.9% active. AID 651903. activity score (inhibition), % at 5.01 µM. intracellular Trypanosoma cruzi in host cells, plate reader; in the data active = activity score above about 55%; inconclusive = no clear call, values can overlap the other calls;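 note: parasites and compound incubated about four days before reading; 0% = median of neutral control wells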
# A1 apoptosis 2: A1 inhibition read as caspase activation | AID 2465 | caspase activation, % (no concentration beside the values) | 24,000 tested, under 10 active | MEF A1-2A-BIM cells, caspase-Glo luminescence, 3 h; percent of clofoctol response, DMSO zero; in the data active = caspase activation above about 5.9%; inconclusive = no clear call, values can overlap the other calls; inactive = below about 2.2%
#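 Material: mouse embryonic fibroblasts co-expressing A1 and BIM (A1-2A-BIM), primed for A1 dependence / Quantity: 2500 cells/well / Buffer or medium: RPMI-1640 growth medium with 10% FBS / Doses: 50 nL compound per well, pinned / Schedule: 3 h compound exposure at 37 °C / Signal: Caspase-Glo luminescence (DEVD substrate) / Measure: Caspase-3/7 activation, seen as rise in luminescence signal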
# INS-1E rescue: rescue of cytokine-induced death in INS-1E beta cells | INS-1E cytokine-induced death, ATP luminescence, 48 h; normalised: neutral wells 0, positive control 100 | 20,000 tested, 0.1% active | protection from cytokine-induced ATP loss, % at 10 µM;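 active = mean replicate protection from cytokine-induced ATP loss at least 50% and at least 75% of replicates each reaching 50%; inconclusive = meets only one of the two criteria, mean or replicate share; inactive = fails both the mean and replicate share criteria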
#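 Test system: INS-1E rat cells | Quantity: 8000 cells per well | Medium: Phenol-red-free RPMI with 5% fetal bovine serum | Reagent: Cytokine cocktail of IFN-γ, TNF-α and IL-1β | Doses: One compound concentration, pin transfer | Timing: 48 h co-treatment, 10 min post-lysis read | Technique: Luminescent ATP assay (CellTiter-Glo)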
# * marks the source's active call; other numbers are inactive results; ? = inconclusive; . = not tested or not shown.
SMILES,T cruzi intra,A1 apoptosis 2,INS-1E rescue
C[C@@H]1CCCCO[C@@H](CN(C)Cc2ccc3c(c2)OCO3)[C@@H](C)CN([C@H](C)CO)C(=O)c2cc(NC(=O)Nc3ccc4c(c3)OCO4)ccc2O1,70.6*,.,-18.0
C[C@@H]1CN([C@H](C)CO)C(=O)c2cccc(NC(=O)c3ccc(-c4nccs4)cc3)c2O[C@H]1CN(C)Cc1ccc(-c2ccccc2)cc1,42.9,.,-3.0
Cc1ccc(S(=O)(=O)N(C)C[C@@H]2Oc3ccc(NC(=O)C4CC4)cc3C(=O)N([C@@H](C)CO)C[C@@H]2C)cc1,-3.0,0.0,-3.2
C[C@@H]1CN([C@H](C)CO)C(=O)c2cccc(NC(=O)CCCCCC(=O)Nc3ccccc3N)c2O[C@@H]1CN(C)S(=O)(=O)c1ccc(Cl)cc1,?,-0.6,0.5
C[C@@H]1CN([C@@H](C)CO)C(=O)c2cc(NS(=O)(=O)c3ccc(F)cc3)ccc2O[C@H]1CN(C)S(=O)(=O)c1ccccc1,6.7,-0.7,-10.2
C[C@H](CO)N1C[C@H](C)[C@H](CN(C)Cc2ccc(C(=O)Nc3ccccc3N)cc2)Oc2ccc(NS(=O)(=O)c3cccs3)cc2C1=O,65.4*,.,11.0
COc1ccc([Si](C)(C)[C@@H]2[C@@H](CCn3cc(CCO)nn3)O[C@]3(C(=O)N(C)c4ccccc43)[C@H]2C)cc1,.,1.4,.
Cc1ncc(CO)c(/C=N/NC(=O)CCCCCC(=O)Nc2ccccc2O)c1O,.,-1.4,.
C[C@H]1CN([C@@H](C)CO)C(=O)c2cc(NC(=O)Cc3ccccc3)ccc2O[C@@H]1CN(C)S(=O)(=O)c1ccc(Cl)cc1,24.0,-1.0,-2.3
O=C(N/N=C/c1cccc(Oc2ccccc2)c1)c1ccccn1,5.6,.,10.1
O=C(O)CCCCCCC(=O)N/N=C/c1cc(Br)cc(Br)c1O,-9.0,0.9,29.3
C[C@@H]1CN([C@@H](C)CO)C(=O)c2cccc(NC(=O)c3ccncc3)c2O[C@H]1CN(C)Cc1ccncc1,-16.7,-0.7,12.6
COc1ccc([Si](C)(C)[C@H]2[C@H](CCO)O[C@@]3(C(=O)N(c4ccccc4)c4ccccc43)[C@@H]2C)cc1,.,-1.4,.
C[C@H](CO)N1C[C@H](C)[C@H](CN(C)Cc2ccc(Oc3ccccc3)cc2)Oc2c(NC(=O)C3CCOCC3)cccc2C1=O,7.1,-0.1,-9.3
Cc1noc(C)c1S(=O)(=O)Nc1ccc2c(c1)C(=O)N([C@@H](C)CO)C[C@H](C)[C@@H](CN(C)Cc1ccc(C(F)(F)F)cc1)O2,64.8*,.,-7.7
O=C(CCCCCC(=O)Nc1ccccc1O)N/N=C/c1cccc(O)c1,-9.3,2.1,9.6
C[C@H]1CN([C@@H](C)CO)C(=O)c2cc(NC(=O)Nc3ccc(C(F)(F)F)cc3)ccc2O[C@H]1CN(C)Cc1ccc(Oc2ccccc2)cc1,80.1*,.,-40.8
C[C@H](CO)N1C[C@H](C)[C@H](CN(C)Cc2ccc(Cl)c(Cl)c2)Oc2ccc(NS(=O)(=O)c3ccc(F)cc3)cc2C1=O,7.9,-0.7,-9.3
C[C@H](CO)N1C[C@H](C)[C@H](CN(C)Cc2ccc(Cl)c(Cl)c2)Oc2ccc(NS(=O)(=O)c3ccc(Cl)cc3)cc2C1=O,20.0,.,-10.6
O=C(CCCCCC(=O)Nc1ccccc1O)N/N=C/c1ccc(Br)cc1,-0.5,.,-0.2
O=C(CCCCCCC(=O)Nc1ccccc1O)NN=C1CCCCCCC1,1.6,-0.1,0.6
C=CC[C@H](OC(=O)Nc1ccc(OC)cc1)c1ccc(OCCO)cc1,.,-5.0,.
C[C@H](CO)N1C[C@H](C)[C@H](CN(C)C(=O)Nc2ccc3c(c2)OCO3)OCCCC[C@H](C)Oc2ccc(NC(=O)Nc3ccc(C(F)(F)F)cc3)cc2C1=O,.,-0.2,.
COc1ccc(/C=N/NC(=O)c2ccccn2)cc1OC,-9.1,-2.2,-8.7
C[C@@H]1C=C(C(=O)Nc2ccccc2)O[C@H](OCCCCO)C1,.,-0.4,.
SMILES,T cruzi intra,A1 apoptosis 2,INS-1E rescue
COc1ccc(/C=N/NC(=O)c2cccc(C(=O)NO)c2)cc1Br,-15.0,-0.2,-4.4
COC(=O)CCCCCCC(=O)N/N=C/c1ccc2c(c1)CCO2,-5.2,.,-3.4
C[C@@H]1CN([C@H](C)CO)C(=O)CCCn2nncc2CO[C@H]1CN(C)S(=O)(=O)c1ccc(-c2ccccc2)cc1,-4.1,1.2,2.2
C[C@H]1CN([C@@H](C)CO)C(=O)Cc2cc(N(C)C)ccc2O[C@H]1CN(C)Cc1ccc(C(=O)Nc2ccccc2N)cc1,61.9*,.,31.5
C[C@H]1CN([C@@H](C)CO)C(=O)Cc2cc(NC(=O)Nc3cccc4ccccc34)ccc2O[C@H]1CN(C)Cc1ccc(Cl)c(Cl)c1,35.0,.,-11.4
C[C@@H]1CN([C@H](C)CO)C(=O)c2cc(NC(=O)Nc3cccc4ccccc34)ccc2O[C@@H]1CN(C)Cc1ccc(Cl)c(Cl)c1,54.0,.,-11.8
O=C(N/N=C/c1ccccc1Br)c1ccccn1,-15.0,-9.9,-3.8
COCCOC(=O)N1C(=O)[C@@]2(c3ccccc31)[C@H](c1ccc(OCCO)cc1)N1[C@H](c3ccccc3)[C@H](c3ccccc3)OC(=O)[C@H]1[C@@H]2C(=O)Nc1nc2ccccc2s1,.,-0.8,.
Cc1noc(C)c1S(=O)(=O)Nc1ccc2c(c1)C(=O)N([C@H](C)CO)C[C@H](C)[C@H](CN(C)C(=O)Nc1ccc(C(F)(F)F)cc1)O2,73.4*,.,.
C[C@@H]1CN([C@H](C)CO)C(=O)c2cccc(NC(=O)c3ccncc3)c2O[C@H]1CN(C)Cc1ccccc1,80.5*,.,10.2
Cc1ccc(S(=O)(=O)N(C)C[C@@H]2OCCCC[C@@H](C)Oc3ccc(NC(=O)Nc4ccc(C(F)(F)F)cc4)cc3C(=O)N([C@H](C)CO)C[C@@H]2C)cc1,70.0*,.,-22.9
Cc1noc(C)c1S(=O)(=O)Nc1ccc2c(c1)C(=O)N([C@H](C)CO)C[C@H](C)[C@H](CN(C)C(=O)Nc1ccc(C(F)(F)F)cc1)OCCCC[C@@H](C)O2,58.1*,.,4.1
O=C(NO)c1ccc(C(=O)N/N=C/c2cc(F)ccc2O)cc1,-15.3,-0.3,8.9
C[C@H](CO)N1C[C@H](C)[C@@H](CN(C)Cc2ccc(C(=O)Nc3ccccc3N)cc2)Oc2ccc(NS(=O)(=O)c3ccccc3)cc2CC1=O,.,0.5,.
C[C@H]1CN([C@@H](C)CO)C(=O)c2cccc(NC(=O)Nc3ccc(C(F)(F)F)cc3)c2O[C@H]1CN(C)C(=O)Nc1ccc(F)cc1,59.8*,0.1,-57.0
Cc1ccc(S(=O)(=O)N(C)C[C@H]2Oc3ccc(NS(=O)(=O)c4ccccc4)cc3C(=O)N([C@@H](C)CO)C[C@@H]2C)cc1,5.6,1.9,-5.0
C[C@H]1CN([C@@H](C)CO)C(=O)Cc2cc(NC(=O)Nc3cccc4ccccc34)ccc2O[C@H]1CN(C)Cc1ccc(C(F)(F)F)cc1,72.8*,.,-80.5
COc1ccc(NC(=O)Nc2cccc3c2O[C@H](CN(C)Cc2ccc(C(=O)Nc4ccccc4N)cc2)[C@H](C)CN([C@H](C)CO)C3=O)cc1,61.3*,.,9.3
C[C@@H]1CCCCO[C@@H](CN(C)C(=O)NC2CCCCC2)[C@@H](C)CN([C@H](C)CO)C(=O)c2cc(NC(=O)Nc3ccc(C(F)(F)F)cc3)ccc2O1,71.7*,1.2,-1.2
C[C@H](CO)N1C[C@H](C)[C@H](CN(C)Cc2ccc(Oc3ccccc3)cc2)Oc2ccc(NC(=O)Nc3ccc(C(F)(F)F)cc3)cc2C1=O,62.6*,.,.
